# PHOSPHO1 inh = PubChem AID 1565; Phosphoethanolamine/phosphocholine phosphatase (Homo sapiens), Q8TCT1; inhibition, % at 13.3 µM; recombinant PHOSPHO1, absorbance phosphatase assay; hit rate 1.1% among 290,000; in the data active = inhibition above about 60%
# Target sequence (Q8TCT1 whole entry, looked up): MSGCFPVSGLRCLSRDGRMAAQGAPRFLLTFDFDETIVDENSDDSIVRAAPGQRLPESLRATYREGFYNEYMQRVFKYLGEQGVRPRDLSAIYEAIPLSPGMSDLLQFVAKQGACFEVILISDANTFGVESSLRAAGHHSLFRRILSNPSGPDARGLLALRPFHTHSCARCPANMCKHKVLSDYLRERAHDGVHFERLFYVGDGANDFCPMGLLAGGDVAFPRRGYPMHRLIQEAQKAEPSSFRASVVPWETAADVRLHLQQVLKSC
# Calb FLC = C. albicans growth inhibition with fluconazole, primary screen, CaCi-2 strain, Alamar Blue fluorescence; hit rate 0.57% among 300,000; C. albicans CaCi-2 (fluconazole-resistant clinical isolate) + fluconazole, 48 h; growth inhibition, % (test concentration not listed);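 active = growth inhibition above about 58% in most replicates, limit read from the data, passing the limit was not always enough; inconclusive = exactly half the replicates above a set limit; inactive = most replicates below a set limit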;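 note: all wells also contain fluconazole at 8 µg/ml as a sub-toxic cotreatment; 0% = median of DMSO wells and 100% = median of geldanamycin control wells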
# VIM-2 inhibitor = VIM-2 metallo-beta-lactamase inhibitors, primary screen, biochemical, epi-absorbance readout, Pseudomonas aeruginosa enzyme; purified VIM-2, nitrocefin hydrolysis, epi-absorbance fluorescence; inhibition, % at 5.6 µM; hit rate 0.89% among 290,000; AID 1527, 2009;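 active = inhibition above the mean of all tested compounds plus 3 SD, cutoff set per screening run, cut at about 7.5% in these data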;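 note: red hydrolysis product quenches plate fluorescence so inhibitors raise well fluorescence; 0% = enzyme with DMSO and 100% = DMSO without enzyme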
# ARFGAP1 inhibitor = inhibitors of rat ARFGAP1 GAP activity, primary screen, biochemical, fluorescence polarization, GDP tracer | ADP-ribosylation factor GTPase-activating protein 1 (Rattus norvegicus), Q62848 | inhibition, % at 16.5 µM | hit rate 0.26% among 360,000 | AID 651572, 2012 | Arfgap1-stimulated ARF1 GTP hydrolysis, GDP FP detection;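 active = inhibition above a per-plate limit, mean inhibition of low control wells plus 3 SD, cut at about 25% in these data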;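 note: 0% = DMSO wells with enzyme and 100% = wells lacking Arfgap1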
# Target sequence (Q62848 1-136 limits assumed): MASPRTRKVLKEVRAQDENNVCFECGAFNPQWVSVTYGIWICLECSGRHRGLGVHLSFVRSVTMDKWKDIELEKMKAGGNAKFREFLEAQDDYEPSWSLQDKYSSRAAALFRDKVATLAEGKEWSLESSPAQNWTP
#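 Assay system: Rat Arfgap1 GAP domain (His6, aa 1-136), purified enzyme | Buffer or medium: HEPES 25 mM pH 7.5, NaCl 150 mM, MgCl2, DTT | Schedule: GTP hydrolysis reaction 2 h at 25 °C | Signal: FP of antibody-bound GDP Alexa 633 tracer, ex 620/em 688 nm | Measure: Percent inhibition of Arfgap1-stimulated GTP hydrolysis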
# ASAP1 GAP inh = inhibitors of human ASAP1 ArfGAP activity, primary screen, biochemical, fluorescence polarization. hit rate 0.19% among 360,000. inhibition, % at 16.5 µM. Arf-GAP with SH3 domain, ANK repeat and PH domain-containing protein 1 (Homo sapiens), …. ASAP1-stimulated ARF1 GTP hydrolysis, GDP FP detection; in the data active = inhibition above about 25%;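 note: 0% = vehicle with enzyme and substrate and 100% = no enzyme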
# IMP-1 inhibitor = IMP-1 metallo-beta-lactamase inhibitors, primary screen, biochemical, epi-absorbance readout, Pseudomonas aeruginosa enzyme | hit rate 0.45% among 290,000 | inhibition, % at 5.6 µM | metallo-beta-lactamase IMP-1 (Pseudomonas aeruginosa) | purified IMP-1, nitrocefin hydrolysis, epi-absorbance fluorescence;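 active = inhibition above the mean plus 3 SD of all compounds in the same screening run, cut at about 4.5% in these data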;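 note: 0% = IMP-1 with DMSO and 100% = DMSO wells lacking enzyme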
#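 Test system: recombinant IMP-1 enzyme, purified / Medium: HEPES buffer pH 7.1 with ZnSO4 and Brij 35 / Doses: single dose, 5.6 µM / Times: 25 °C, 15 min preincubation, 25 min reaction / Detection: Epi-absorbance via hydrolysed-nitrocefin quenching of white-plate fluorescence, 480/530 nm, EDTA stop / Evaluation: percent inhibition from optical density relative to buffer-blank wells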
# * = called active by the depositor; u = inconclusive; x = no result shown. In the library only some 2.6% were active in any assay of this set; here they are far more common.
SMILES,PHOSPHO1 inh,Calb FLC,VIM-2 inhibitor,ARFGAP1 inhibitor,ASAP1 GAP inh,IMP-1 inhibitor
COc1ccc(-c2n[nH]c(=S)n2-c2ccc(C)cc2)cc1OC,-75.3,6.0,2.2,13.9,-13.3,-2.3
CCOc1ccc(N=Cc2c(C)[nH]n(-c3nc4ccccc4[nH]3)c2=O)cc1,-26.9,-6.6,-3.3,-14.0,-5.5,7.2*
COc1ccc(-c2cc(C)no2)cc1S(=O)(=O)N(C)c1cccc(C)c1,47.7,92.3*,1.7,4.5,2.8,0.9
COC(=O)CCC(=O)Nc1ccc(S(=O)(=O)Nc2nc(C)cc(C)n2)cc1,44.4,-3.3,-0.3,18.4,-5.1,4.8*
CNc1ccc(Br)cc(C(=O)/C=C/c2cccc(OC)c2)c1=O,7.8,-4.9,0.8,2.4,-8.3,10.2*
CCOC(=O)/C(=N\Nc1cccc(C(F)(F)F)c1)N1CCOCC1,36.6,114.3*,-1.2,13.7,3.5,-4.4
CCOC(=O)C(=CNc1ccc(-c2ccco2)c(Cl)c1)C(=O)OCC,15.7,4.1,0.9,3.9,-0.7,6.4*
CCOCc1nnc(NC(=O)c2cc(Cl)ccc2OC)s1,97.4*,3.2,-0.8,2.2,9.1,0.3
C[C@H](c1ccccc1)N1C[C@@H](COCc2ccccc2)Oc2cccc(F)c2S1(=O)=O,x,x,x,8.0,12.8,x
Cc1ccc(NC(=S)NNC(=S)NCc2ccccc2)cc1,75.2*,-12.8,-4.2,0.4,16.1,-3.2
C=CCNC(=S)NNC(=O)c1cccn(Cc2cccc(Cl)c2)c1=O,79.0*,-13.9,-4.0,-0.3,12.2,-0.8
COc1ccc(C(=O)Oc2ccc(/C=N/NC(=O)c3cccnc3)cc2OC)cc1,x,x,x,20.6,18.9,x
O=C(c1cnn2c(C(F)(F)F)cc(-c3cccs3)nc12)N1CCN(C(c2ccccc2)c2ccccc2)CC1,20.6,-7.0,-2.9,-5.7,6.6,-3.6
CCN(CC)c1ccc(NC(=O)c2cc(Cl)ccc2OC)cc1,75.8*,-4.6,-2.0,-6.5,0.8,-2.8
CC1C/C(=N\NC(=S)NCc2ccccc2)CC(C)(C)C1 (stereo unspecified),75.5*,-22.7,-6.6,-4.9,0.3,-5.7
C/C(=N\Nc1ccc(F)cc1F)c1ccc(Br)s1,-18.4,102.2*,-0.2,9.3,7.4,-0.9
Cc1cccc(C)c1NC(=O)CS(=O)CC(=O)Nc1ccc(N2CCOCC2)cc1 (stereo unspecified),20.0,-2.9,0.0,18.4,-2.0,-1.3
N#Cc1sc2nc3c(cc2c1N)CCCC3,4.7,38.0,-1.0,1.4,3.1,16.6*
O=S(=O)(Nc1nc(-c2ccccc2)cs1)c1cc(Cl)ccc1Cl,29.1,96.0*,1.9,-25.1,5.5,-0.9
COC(=O)Cn1c(=O)n(CCc2ccccc2)c(=O)c2c3c(sc21)CCCC3,-15.3,u,-2.0,-4.8,-2.6,-1.0
CCN(CC)c1ccc(NC(=O)c2ccccc2F)cc1,62.5*,1.7,-1.9,14.5,-9.8,-2.4
CSC1=NC2(CCCCC2)C2=C(CCCC2)N1,101.2*,-4.8,-5.5,1.4,-9.4,-3.4
CS(=O)(=O)Nc1ccc(-c2n[nH]c(=S)n2-c2ccccc2)cc1,-31.3,-0.2,8.2*,8.8,-9.1,-3.0
CCCCNC(=O)C1C(c2ccc(C(F)(F)F)cc2)=Nc2ccccc2N1C(=O)C1CCN(C(C)=O)CC1 (stereo unspecified),x,x,x,-4.1,0.2,x
O=C(N[C@H](C(=O)N1CCC[C@H]1C(=O)NCCc1ccccc1Cl)c1ccccc1)c1ccc(Cl)c(Cl)c1,x,x,x,-5.7,7.7,x
SMILES,PHOSPHO1 inh,Calb FLC,VIM-2 inhibitor,ARFGAP1 inhibitor,ASAP1 GAP inh,IMP-1 inhibitor
CCCCOc1ccc(S(N)(=O)=O)cc1,0.1,-3.1,-1.4,20.5,-5.3,-1.3
Oc1ccccc1-c1cc(-c2ccc3c(c2)OCCO3)n[nH]1,6.2,30.8,-3.1,11.2,27.8*,-1.7
COC(=O)c1c(NS(=O)(=O)c2ccc3ccccc3c2)sc2c1CCCC2,71.0*,-9.8,-3.6,0.1,-4.2,-3.4
COC(=O)C1=C(C)N(Cc2ccc(F)cc2)C(=S)NC1c1ccccc1 (stereo unspecified),x,x,x,-0.1,4.4,x
COc1cccc(/C=N/Nc2ccc([N+](=O)[O-])cc2)c1O,-7.1,-8.0,-2.9,6.8,15.7,-2.7
COc1ccc(C(=O)c2ccc(OC)c3cccc(O)c23)cc1OC,82.7*,3.1,-1.0,12.1,-1.1,-1.7
O=C(Nc1ccc(F)cc1)C(c1cccc(F)c1)N1CCN(c2cccc(C(F)(F)F)n2)CC1 (stereo unspecified),x,x,x,1.8,17.6,x
Cc1ccc(-n2c(C)n[nH]c2=S)cc1,-4.0,-1.5,-3.0,11.9,-2.7,-4.6
COc1cc(C(=O)NC(=S)Nc2ccc([N+](=O)[O-])cc2C)cc(OC)c1OC,-24.5,2.4,-2.4,-2.3,5.8,2.2
C=CCn1c(COc2ccc(Cl)cc2)nnc1SCc1ccc(C#N)cc1,88.4*,2.2,-3.0,-4.3,-1.9,-2.6
Cc1ccc(Nc2nc3ccccc3nc2-n2nc(C)cc2C)cc1,26.2,-3.8,-2.1,4.2,-0.1,-0.9
Cc1ccc2nc(SCC(=O)NC3CCCCC3)nc(=O)n2c1,x,-0.3,x,10.5,-5.8,x
CCOC(=O)c1c[nH]c2c(Cl)ccc(Cl)c2c1=O,-8.1,46.7,8.6*,8.8,-22.3,-0.1
CC(C)=CCN1C(=O)[C@]2(OCCC=C[C@H]2C)c2c(Br)cccc21,x,x,x,10.1,5.6,x
S=c1[nH]nc(-c2ccc(Br)cc2)n1-c1ccc(Br)cc1,-96.6,5.7,-2.9,1.5,-18.3,-3.2
CCn1cc(CCC(=O)Nc2ccc(Oc3cccnc3)cc2)c2ccccc21,x,x,x,-9.2,-0.9,x
COc1cc(OC)cc(N(C(=O)C2COc3ccccc3O2)C(C(=O)NC2CCCCC2)c2ccc(O)cc2)c1 (stereo unspecified),1.6,90.5*,-2.3,-0.2,13.9,-2.5
CN(C)c1ccc(Nc2nc(-c3cccnc3)cs2)cc1,81.4*,4.1,4.1,-4.0,-4.1,-7.2
CC(=O)Nc1cc(C)nn1-c1nc(C)cc(C)n1,40.0,-0.6,9.3*,-10.2,-9.3,-0.3
C[C@@H]1CN([C@@H](C)CO)C(=O)CCCn2cc(nn2)CO[C@H]1CN(C)C(=O)Nc1ccc2c(c1)OCO2,x,x,x,-4.5,-19.2,x
Cc1ccc(-n2c(C)cc(-c3csc(N)n3)c2C)cc1,-5.7,7.0,-4.2,12.9,-6.0,-1.5
CCOC(=O)N1CCN(C(=O)C[C@H]2C[C@@]3(C(=O)OC)C(=C[C@H](C(C)(C)C)O[C@@H]3C)N(Cc3ccc4c(c3)OCO4)C2=O)CC1,x,x,x,11.1,1.8,x
O=C(CSc1nnc(-c2ccccn2)n1Cc1ccco1)c1ccc(Cl)cc1,79.6*,19.1,-0.6,1.3,10.8,-0.4
Cc1cc(C)cc(NC(=O)c2ccc(NC(=O)c3ccco3)cc2)c1,17.6,3.5,-1.9,9.6,-0.4,-2.1

# Bioassay records as filed in PubChem BioAssay.
